This is an account of results in ChEMBL document CHEMBL3098104, “Design, synthesis and preliminary SAR studies of novel N-arylmethyl substituted piperidine-linked aniline derivatives as potent HIV-1 NNRTIs” (Bioorg Med Chem, 2014).

The nature of series [1]: Cytotoxicity against human MT4 cells assessed as cell viability after 5 days by MTT assay. Type of series: cell-based. In short, it runs like this:
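Mock-infected MT-4 cells, from exponentially growing cultures pelleted and resuspended at 6 × 10^5 cells/ml, were run in triplicate wells alongside the infected series. Compound was added from 10× stocks at the start of the experiment. Viability was read by MTT after five days. CC50 is the concentration that lowers viability by 50%, taken as the median of two or three parallel assays.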

For series [2], the target named is Human immunodeficiency virus type 1 reverse transcriptase (Human immunodeficiency virus 1, UniProt Q72547). As to the kind of experiment: Inhibition of wild-type HIV1 reverse transcriptase assessed as incorporation of biotin-labeled dUTP. Put shortly:
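HIV-1 RT enzyme assay with poly(A)·oligo(dT)15 as template-primer. Incorporation of digoxigenin- and biotin-labeled dUTP into DNA was read colorimetrically with the peroxidase substrate ABTS.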

In series [3] the test system is Human immunodeficiency virus 2. The series can be described thus: Antiviral activity against HIV2 ROD infected in human MT4 cells assessed as inhibition of viral cytopathicity after 5 days by MTT assay. It is filed as functional, organism-based. The following applies: Human immunodeficiency virus 2, ISOLATE ROD, MT4, 120 h. Put shortly:
(§1)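 HIV-infected MT-4 cells were compared with mock-infected wells in triplicate. Exponentially growing cells were pelleted for 5 min at 1000 rpm and resuspended at 6 × 10^5 cells/ml. Compound was added at the start of infection from stocks at 10× final concentration. Viability was read by MTT five days post-infection. EC50 is the concentration giving 50% protection against virus-induced cytotoxicity, taken as the median of two or three parallel assays.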

Series [4] concerns Human immunodeficiency virus 1. The series can be described thus: Antiviral activity against HIV1 RES056 harboring reverse transcriptase K103N/Y181C mutant infected in human MT4 cells assessed as inhibition of viral cytopathicity after 5 days by MTT assay. To be noted: Human immunodeficiency virus 1, RES056, MT4, 120 h. It is filed as functional, organism-based. Put shortly: (§2)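 MT-4 cells pelleted 5 min at 1000 rpm, resuspended at 6 × 10^5 cells/ml and plated. Compounds added from 10× stocks at the start, in triplicate wells, to HIV-infected and mock-infected cells in parallel. Viability read by MTT 5 days after infection. EC50 is 50% protection from virus-induced cytotoxicity. CC50 is 50% loss of viability in mock-infected cells. SI = CC50/EC50. Median of two or three parallel assays.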
On the technique in general: Damage to the host cells serves as the signal in cytopathic effect assays.

The nature of series [5]: Selectivity index, ratio of CC50 for human MT4 cells to EC50 for HIV1 3B infected in human MT4 cells. To be noted: read-out: Ratio CC50/EC50. Type of series: toxicity, cell-based. In short, it runs like this: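 MT-4 cells at 6 × 10^5 cells/ml, in triplicate wells, infected with HIV-1 IIIB or mock-infected. Compounds added from 10× stocks at the start of infection. MTT viability read on day 5. SI = CC50 (mock-infected cells) / EC50 (IIIB). Median of two or three parallel assays.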

The test system of series [6] is Human immunodeficiency virus 1. As to the kind of experiment: Antiviral activity against wild-type HIV1 3B infected in human MT4 cells assessed as inhibition of viral cytopathicity after 5 days by MTT assay. It is filed as functional, organism-based. The following applies: Human immunodeficiency virus 1, 3B, MT4, 120 h. In short, it runs like this: as §1
Series [7] deals with Human immunodeficiency virus 1. As to the kind of experiment: Fold resistance, ratio of EC50 for HIV1 RES056 expressing K103N/Y181C mutant infected in human MT4 cells to EC50 for wild-type HIV1 3B infected in human MT4 cells. Type of series: functional. Put shortly: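 MTT protection assay in MT-4 cells run in parallel against the K103N/Y181C double mutant (RES056) and wild-type IIIB. Viability read 5 days after infection. Fold resistance = EC50 against the mutant divided by EC50 against IIIB. Median of two or three parallel assays.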

Series [8] in a line: Selectivity index, ratio of CC50 for human MT4 cells to EC50 for HIV1 RES056 harboring reverse transcriptase K103N/Y181C mutant infected in human MT4 cells. Type of series: toxicity, cell-based. The following applies: read-out: Ratio CC50/EC50. In short, it runs like this: as §2

Some results are limits rather than exact numbers.

As a reminder, the CC50 is the concentration at which the toxic effect on the cells reaches its halfway point. As usually defined, the IC50 is the concentration needed to halve the response being measured. As usually defined, the EC50 is the concentration needed to bring the measured effect to its halfway point. For the molecule `Cc1cc(C#N)cc(C)c1Oc1ccc([N+](=O)[O-])c(NC2CCN(Cc3ccc(S(C)(=O)=O)cc3)CC2)c1`, in series [1], the CC50 at 120 h is greater than 234 µM. Further, the IC50 in series [2] came to 360 nM. Also, the EC50 in series [3] was greater than 234 µM; in series [4], greater than 234 µM; in series [6] it was 22 nM. Moreover, the selectivity ratio in series [5] was greater than 10800. Further, the “Ratio EC50” value in series [7] was greater than 10770.
For the molecule `Cc1cc(C)c(Oc2ccc([N+](=O)[O-])c(NC3CCN(Cc4ccccc4)CC3)c2)c(C)c1`, the selectivity ratio in series [8] was less than 1; in series [5] it was 37. Moreover, the CC50 at 120 h in series [1] is 25 µM. In addition, the EC50 in series [3] is greater than 25 µM; in series [4], greater than 25 µM; in series [6] it was 660 nM. Moreover, the “Ratio EC50” value in series [7] is on record as greater than 37.
`Cc1cc(C#N)cc(C)c1Oc1ccc([N+](=O)[O-])c(NC2CCN(Cc3ccc(CO)cc3)CC2)c1`: the selectivity ratio in series [8] was less than 1; in series [5], 80. Further, the CC50 at 120 h in series [1] came to 11 µM. The EC50 is greater than 11 µM in series [3], greater than 11 µM in series [4] and 140 nM in series [6]. The “Ratio EC50” value in series [7] is on record as greater than 80.
